# Assays:
# [1] = system: HeLa; assay: Antitumor activity against human HeLa cells xenografted in nude mouse assessed as tumor volume at 20 mg/kg, ip after 14 days (reference value: 2292.17 mm3); type: functional
# [2] = system: Mus musculus; assay: Hepatotoxicity in nude mouse xenografted with human HeLa cells assessed as cellular inflammatory infiltration in liver at 10 to 20 mg/kg, ip after 14 days by hematoxylin and eosin staining based microscopic analysis; type: toxicity, organism-based; details: in vivo, 336 h
# Outline: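 HeLa xenograft nude mice with tumours near 100 mm³, randomised to four groups of 28 mice in total. Dosing was intraperitoneal: vehicle, CA-4 10 mg/kg, or test compound at 10 or 20 mg/kg, continued for 14 days. Heart, liver, kidney and spleen were then H&E-stained and examined for inflammatory infiltration, edema, necrosis and cell morphology.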
# [3] = system: HepG2; assay: Induction of apoptosis in human HepG2 cells assessed as late apoptotic cells at 0.020 uM after 24 hrs by Annexin V-FITC/propidium iodide staining based flow cytometric analysis (reference value: 2.93%); type: functional
# Outline: (§1)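 HepG2 and HeLa cells were exposed to 0, 0.02, 0.040, 0.060, 0.080 and 0.10 µM for 6, 12 and 24 h. Cells were double-stained with Annexin V-FITC/PI and read by flow cytometry. Apoptotic rate was the percentage of FITC-positive cells, counting early plus late apoptotic.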
# [4] = system: HeLa; assay: Induction of apoptosis in human HeLa cells assessed as necrotic cells at 0.080 uM after 24 hrs by Annexin V-FITC/propidium iodide staining based flow cytometric analysis (reference value: 0.242%); type: functional; outline: as §1
# [5] = system: HepG2; assay: Cell cycle arrest in human HepG2 cells assessed as accumulation at G2/M phase at 0.060 uM after 24 hrs by propidium iodide staining based flow cytometric analysis (reference value: 20.17%); type: functional
# Outline: (§2)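 HepG2 and HeLa cells were exposed to 0, 0.020, 0.040, 0.060, 0.080 or 0.10 µM for 6, 12 or 24 h. DNA content was stained with propidium iodide and analysed by flow cytometry to give the percentage of cells in G0/G1, S and G2/M phases; sub-G1 cells were also recorded.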
# [6] = system: HepG2; assay: Induction of apoptosis in human HepG2 cells assessed as necrotic cells at 0.020 uM after 24 hrs by Annexin V-FITC/propidium iodide staining based flow cytometric analysis (reference value: 0.270%); type: functional; outline: as §1
# [7] = system: HeLa; assay: Cell cycle arrest in human HeLa cells assessed as accumulation at G0/G1 phase at 0.10 uM after 24 hrs by propidium iodide staining based flow cytometric analysis (reference value: 66.26%); type: functional; outline: as §2
# [8] = system: HeLa; assay: Induction of apoptosis in human HeLa cells assessed as necrotic cells at 0.10 uM after 24 hrs by Annexin V-FITC/propidium iodide staining based flow cytometric analysis (reference value: 0.242%); type: functional; outline: as §1
# [9] = system: HepG2; assay: Growth inhibition of human HepG2 cells after 48 hrs by MTT assay; type: functional; details: HepG2, 48 h
# Outline: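 Proliferation read-out; GI50 taken as the concentration giving 50% reduction of cancer cell proliferation.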
# [10] = system: HepG2; assay: Cell cycle arrest in human HepG2 cells assessed as accumulation at G0/G1 phase at 0.080 uM after 24 hrs by propidium iodide staining based flow cytometric analysis (reference value: 55.63%); type: functional; outline: as §2
# [11] = system: Mus musculus; assay: Nephrotoxicity in nude mouse xenografted with human HeLa cells assessed as cellular inflammatory infiltration in kidney at 10 to 20 mg/kg, ip after 14 days by hematoxylin and eosin staining based microscopic analysis; type: toxicity, organism-based; details: in vivo, 336 h
# [12] = system: HeLa; assay: Induction of apoptosis in human HeLa cells assessed as late apoptotic cells at 0.020 uM after 24 hrs by Annexin V-FITC/propidium iodide staining based flow cytometric analysis (reference value: 4.98%); type: functional; outline: as §1
# [13] = Selectivity index, ratio of CC50 for HEK293T cells to GI50 for human MCF7 cells; type: toxicity; details: HEK293T cells and MCF7 cells, read-out: Selectivity Index
# Outline: (§3)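 Ratio CC50/GI50: CC50 is the concentration reducing non-tumour 293T cell proliferation by 50%; GI50 is the concentration reducing cancer cell proliferation by 50%.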
# [14] = Cytotoxicity against HEK293T cells assessed as reduction in cell viability after 48 hrs by MTT assay; type: cell-based, HEK-293T; details: human
# [15] = system: Mus musculus; assay: Toxicity in nude mouse xenografted with human HeLa cells assessed as necrosis in spleen at 10 to 20 mg/kg, ip after 14 days by hematoxylin and eosin staining based microscopic analysis; type: organism-based; details: in vivo, 336 h
# [16] = system: Mus musculus; assay: Cardiotoxicity in nude mouse xenografted with human HeLa cells assessed as morphological changes in heart cells at 10 to 20 mg/kg, ip after 14 days by hematoxylin and eosin staining based microscopic analysis; type: toxicity, organism-based; details: in vivo, 336 h
# Outline: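 Excised tumours and heart, liver, kidney and spleen were H&E-stained and examined microscopically. Tumour scoring covered cell arrangement and necrosis. Organ scoring covered inflammatory infiltration, edema, necrosis and cell morphology.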
# [17] = system: HeLa; assay: Cell cycle arrest in human HeLa cells assessed as accumulation at G0/G1 phase at 0.020 uM after 24 hrs by propidium iodide staining based flow cytometric analysis (reference value: 66.26%); type: functional; outline: as §2
# [18] = system: HeLa; assay: Antitumor activity against human HeLa cells xenografted in nude mouse assessed as relative tumor growth inhibition at 20 mg/kg, ip after 14 days (reference value: 59.92%); type: functional; details: 336 h, read-out: TGI
# [19] = system: HepG2; assay: Cell cycle arrest in human HepG2 cells assessed as accumulation at S phase at 0.040 uM after 24 hrs by propidium iodide staining based flow cytometric analysis (reference value: 20.40%); type: functional; outline: as §2
# [20] = system: HepG2; assay: Induction of apoptosis in human HepG2 cells assessed as early apoptotic cells at 0.020 uM after 24 hrs by Annexin V-FITC/propidium iodide staining based flow cytometric analysis (reference value: 2.31%); type: functional; outline: as §1
# [21] = system: HepG2; assay: Induction of apoptosis in human HepG2 cells assessed as viable cells at 0.10 uM after 24 hrs by Annexin V-FITC/propidium iodide staining based flow cytometric analysis (reference value: 94.5%); type: functional; details: HepG2, 24 h, read-out: Activity; outline: as §1
# [22] = system: HeLa; assay: Antitumor activity against human HeLa cells xenografted in nude mouse assessed as tumor weight at 20 mg/kg, ip after 14 days (reference value: 1.54 g); type: functional
# [23] = system: HeLa; assay: Induction of apoptosis in human HeLa cells assessed as viable cells at 0.020 uM after 24 hrs by Annexin V-FITC/propidium iodide staining based flow cytometric analysis (reference value: 88.6%); type: functional; details: read-out: Activity; outline: as §1
# [24] = system: HeLa; assay: Cell cycle arrest in human HeLa cells assessed as accumulation at S phase at 0.020 uM after 24 hrs by propidium iodide staining based flow cytometric analysis (reference value: 17.46%); type: functional; outline: as §2
# [25] = system: HepG2; assay: Cell cycle arrest in human HepG2 cells assessed as accumulation at G0/G1 phase at 0.020 uM after 24 hrs by propidium iodide staining based flow cytometric analysis (reference value: 55.63%); type: functional; outline: as §2
# [26] = Selectivity index, ratio of CC50 for HEK293T cells to GI50 for human HeLa cells; type: toxicity; details: HEK293T cells and HeLa cells, read-out: Selectivity Index; outline: as §3
# [27] = system: HepG2; assay: Cell cycle arrest in human HepG2 cells assessed as accumulation at S phase at 0.080 uM after 24 hrs by propidium iodide staining based flow cytometric analysis (reference value: 20.40%); type: functional; outline: as §2
# [28] = system: HeLa; assay: Induction of apoptosis in human HeLa cells assessed as early apoptotic cells at 0.060 uM after 24 hrs by Annexin V-FITC/propidium iodide staining based flow cytometric analysis (reference value: 6.17%); type: functional; outline: as §1
structure (smiles),measurement,setting,value
COc1cccc(C2=NN(C(=O)c3ccc(C)nc3)C(c3cn(C)c4ccc(OC)cc34)C2)c1 (stereo not drawn),Activity,[1],881.93 mm3
same,Activity,[2],Non-Toxic
same,Activity,[3],3.18%
same,Activity,[4],1.02%
same,Activity,[5],41.92%
same,Activity,[6],0.771%
same,Activity,[7],6.19%
same,Activity,[8],0.76%
same,GI50,[9],0.029 µM
same,Activity,[10],7.81%
same,Activity,[11],Non-Toxic
same,Activity,[12],7.98%
same,selectivity ratio,[13],3 to 10
same,CC50 at 48 h,[14],> 300 µM
same,Activity,[15],Non-Toxic
same,Activity,[16],Non-Toxic
same,Activity,[17],66.95%
same,inhibition in vivo at 20 mg/kg,[18],61.5%
same,Activity,[19],21.59%
same,Activity,[20],3.18%
same,viability at 0.1 µM,[21],70.7%
same,Activity,[22],0.53 g
same,viability at 0.02 µM,[23],88.7%
same,Activity,[24],9.62%
same,Activity,[25],41.26%
same,selectivity ratio,[26],3 to 10
same,Activity,[27],28.38%
same,Activity,[28],26.1%

# Source: ChEMBL document CHEMBL4270573, “Novel nicotinoyl pyrazoline derivates bearing N-methyl indole moiety as antitumor agents: Design, synthesis and evaluation” (Eur J Med Chem, 2018)
